Data set [1] concerns Vaccinia virus. Put plainly: Antiviral activity against Vaccinia virus infected in HEL assessed as inhibition of virus-induced cytopathicity after 3 days. The data set is classed as functional, organism-based. Conditions: Orthopoxvirus vaccinia, 72 h.
In data set [2] the test system is Respiratory syncytial virus. In words: Antiviral activity against Respiratory syncytial virus infected in human HeLa assessed as inhibition of virus-induced cytopathicity after 3 days. The data set is classed as functional, organism-based. Put shortly: (§1)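 Confluent cell monolayers infected with 100 CCID50 of virus in the presence of test compound at 100, 20,... μM. Cytopathicity was scored once it was complete in untreated infected controls.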

Data set [3] relates to Coxsackievirus B4. Put plainly: Antiviral activity against Coxsackievirus B4 infected in human HeLa assessed as inhibition of virus-induced cytopathicity after 3 days. The data set is classed as functional, organism-based. Put shortly:
as §1

Data set [4] relates to Human respirovirus 3. Put plainly: Antiviral activity against Parainfluenza-3 virus infected in african green monkey Vero assessed as inhibition of virus-induced cytopathicity after 3 days. Format: functional, organism-based. Put shortly: as §1
Data set [5] can be described thus: Cytotoxicity against HEL after 3 days. Format: cell-based. Conditions: human, HEL cells. The procedure, abridged:
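HEL cells were seeded at 5×10^3 cells/well and allowed to grow for 24 h, then given medium with varying compound concentrations. After 3 days at 37 °C, cells were counted with a Coulter counter.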

For data set [6], the system named is Vesicular stomatitis virus. In words: Antiviral activity against Vesicular stomatitis virus infected in MDCK assessed as inhibition of virus-induced cytopathicity after 3 days. The data set is classed as functional, organism-based.
The subject of data set [7] is Influenza B virus. In words: Antiviral activity against Influenza B virus infected in MDCK assessed as inhibition of virus-induced cytopathicity after 3 days. Format: functional, organism-based.
Data set [8] has as its system Mammalian orthoreovirus 1. In words: Antiviral activity against Reovirus-1 infected in african green monkey Vero assessed as inhibition of virus-induced cytopathicity after 3 days. The data set is classed as functional, organism-based. The procedure, abridged: as §1
The subject of data set [9] is Human alphaherpesvirus 3. Put plainly: Antiviral activity against thymidine kinase-deficient VZV 07/1 infected in human HEL cells assessed as reduction of virus-induced cytopathogenicity after 3 days. The data set is classed as functional, organism-based. The following applies: Human alphaherpesvirus 3, 07/1, HEL, 72 h.
For data set [10], the system named is Human alphaherpesvirus 3. In words: Antiviral activity against VZV OKA expressing thymidine kinase infected in HEL cells assessed as inhibition of virus-induced cytopathogenicity after 3 days. The data set is classed as functional, cell-based. Conditions: Human alphaherpesvirus 3, strain Oka vaccine, 72 h.
Data set [11] concerns Influenza A virus. Put plainly: Antiviral activity against Influenza A virus H3N2 infected in MDCK assessed as inhibition of virus-induced cytopathicity after 3 days. Format: functional, organism-based.
The test system of data set [12] is Human alphaherpesvirus 1. In words: Antiviral activity against acyclovir-resistant thymidine kinase deficient HSV1 KOS infected in HEL assessed as inhibition of virus-induced cytopathicity after 3 days. Conditions: Human alphaherpesvirus 1, KOS, 72 h. Format: functional, organism-based.
The subject of data set [13] is Sindbis virus. In words: Antiviral activity against Sindbis virus infected in african green monkey Vero assessed as inhibition of virus-induced cytopathicity after 3 days. Format: functional, organism-based. The procedure, abridged:
as §1

Data set [14] relates to Human alphaherpesvirus 1. Put plainly: Antiviral activity against HSV1 KOS infected in HEL assessed as inhibition of virus-induced cytopathicity after 3 days. Format: functional, organism-based. The following applies: Human alphaherpesvirus 1, KOS, 72 h.
In data set [15] the test system is Human alphaherpesvirus 2. Put plainly: Antiviral activity against HSV2 G infected in HEL assessed as inhibition of virus-induced cytopathicity after 3 days. The data set is classed as functional, organism-based. Conditions: Human alphaherpesvirus 2, strain G, 72 h. The procedure, abridged: as §1
The nature of data set [16]: Cytotoxicity against HEL assessed as minimum compound concentration causes microscopically detectable alteration of cell morphology after 3 days. Format: cell-based. Conditions: human, HEL cells.
In data set [17] the test system is Influenza A virus. In words: Antiviral activity against Influenza A virus H1N1 infected in MDCK assessed as inhibition of virus-induced cytopathicity after 3 days. The data set is classed as functional, organism-based.
The subject of data set [18] is Vesicular stomatitis virus. Put plainly: Antiviral activity against Vesicular stomatitis virus infected in human HeLa assessed as inhibition of virus-induced cytopathicity after 3 days. The data set is classed as functional, organism-based.
Data set [19] deals with Punta Toro virus. Put plainly: Antiviral activity against Punta Toro virus infected in african green monkey Vero assessed as inhibition of virus-induced cytopathicity after 3 days. The data set is classed as functional, organism-based. Put shortly: as §1

The source made the active and inactive calls. The calls are words filed in the database; no cut-off is given here. Some results are limits rather than exact numbers.

Regarding `CC(C)c1ccc(Nc2nc(N)nc3c2ncn3C/C=C/CP(=O)(OCOC(=O)C(C)(C)C)OCOC(=O)C(C)(C)C)cc1`, the EC50 was greater than 100 µM in data set [1]; greater than 100 µM in data set [9]; greater than 20 µM in data set [10]; greater than 100 µM in data set [12]; greater than 100 µM in [14]; greater than 100 µM in data set [15]. In addition, the result in data set [2], in data set [3], in data set [4], in [6], in data set [7] and in data set [8] was inactive. In addition, the result in [11], in [13], in [17], in [18] and in data set [19] was inactive. The CC50 at 72 h in data set [5] was found to be 46 µM. In addition, the MCC at 72 h in data set [16] is greater than 100 µM.

Take `CC(C)(C)C(=O)OCOP(=O)(C/C=C/Cn1cnc2c(Cl)nc(N)nc21)OCOC(=O)C(C)(C)C`: the EC50 was greater than 20 µM in data set [1]; 2.2 µM in data set [9]; 4.4 µM in data set [10]; greater than 20 µM in data set [12]; greater than 20 µM in [14]; greater than 20 µM in data set [15]. Further, the result in [2], in data set [3], in [4], in data set [6], in [7] and in data set [8] was inactive. The outcome in data set [11], in data set [13], in [17], in [18] and in [19] was inactive. The compound also had a CC50 at 72 h in data set [5] of 5.4 µM. The MCC at 72 h in [16] was greater than 100 µM.

On to `CC(C)(C)C(=O)OCOP(=O)(C/C=C/Cn1cnc2c(NC3CC3)ncnc21)OCOC(=O)C(C)(C)C`, for which the EC50 was greater than 100 µM in [1]; 47.2 µM in [9]; 55.7 µM in [10]; greater than 100 µM in data set [12]; greater than 100 µM in data set [14]; greater than 100 µM in data set [15]. Also, the outcome in data set [2], in data set [3], in data set [4], in data set [6], in data set [7] and in data set [8] was inactive. Further, the outcome in [11], in data set [13], in data set [17], in data set [18] and in data set [19] was inactive. Besides, half-maximal cytotoxicity in data set [5] (CC50 at 72 h) was put at 39.6 µM. Moreover, the MCC at 72 h in [16] was greater than 100 µM.

As for `CC(C)(C)C(=O)OCOP(=O)(C/C=C/Cn1cnc2c(NC3CC3)nc(N)nc21)OCOC(=O)C(C)(C)C`, the EC50 in data set [1] stood at 20 µM; in data set [9] it was 0.8 µM; in data set [10], 0.8 µM; in data set [12], 16.3 µM; in data set [14], 16.3 µM; in data set [15] it was 7.2 µM. Besides, the result in [2], in [3], in data set [4], in data set [6], in data set [7] and in data set [8] was inactive. The result in [11], in data set [13], in data set [17], in data set [18] and in [19] was inactive. The CC50 at 72 h in data set [5] amounted to 2.3 µM. Further, the MCC at 72 h in data set [16] was greater than 100 µM.

`C=CCNc1ncnc2c1ncn2C/C=C/CP(=O)(OCOC(=O)C(C)(C)C)OCOC(=O)C(C)(C)C`: the EC50 in data set [1], in [9], in data set [10], in data set [12], in data set [14] and in data set [15] was greater than 100 µM throughout. In addition, the outcome in data set [2], in [3], in data set [4], in [6], in [7] and in [8] was inactive. Moreover, the outcome in data set [11], in data set [13], in data set [17], in [18] and in data set [19] was inactive. For the same compound, in data set [5], the CC50 at 72 h was greater than 100 µM. In addition, in data set [16], the MCC at 72 h is greater than 100 µM.

Turning to `CC(C)(C)C(=O)OCOP(=O)(C/C=C/Cn1cnc2c(Cl)ncnc21)OCOC(=O)C(C)(C)C`, the EC50 in data set [1], in data set [9], in data set [10], in data set [12], in [14] and in data set [15] was greater than 20 µM in each case. Further, the outcome in [2], in [3], in [4], in [6], in data set [7] and in data set [8] was inactive. Further, the result in data set [11], in [13], in data set [17], in [18] and in [19] was inactive. It took 10.5 µM to reach half-maximal cytotoxicity in [5] (CC50 at 72 h). For the same compound, the MCC at 72 h in [16] is 100 µM.

For the compound `CC(C)(C)C(=O)OCOP(=O)(C/C=C/Cn1cnc2c(NC3CCCCC3)ncnc21)OCOC(=O)C(C)(C)C`, the EC50 in data set [1] was greater than 100 µM; in [9], greater than 20 µM; in data set [10], 20 µM; in data set [12] it was greater than 100 µM; in data set [14], greater than 100 µM; in [15] it was greater than 100 µM. Also, the result in data set [2], in data set [3], in data set [4], in [6], in data set [7] and in data set [8] was inactive. Also, the result in data set [11], in data set [13], in data set [17], in data set [18] and in [19] was inactive. Also, in [5], the CC50 at 72 h came to 11.4 µM. Besides, the MCC at 72 h in data set [16] was 100 µM.

Turning to `CC(C)(C)C(=O)OCOP(=O)(C/C=C/Cn1cnc2c(NC3CCCCC3)nc(N)nc21)OCOC(=O)C(C)(C)C`, the EC50 is greater than 100 µM in [1]; 20 µM in data set [9]; 6.34 µM in data set [10]; greater than 100 µM in [12]; greater than 100 µM in data set [14]; greater than 100 µM in data set [15]. The outcome in [2], in [3], in data set [4], in data set [6], in data set [7] and in data set [8] was inactive. Moreover, the result in data set [11], in [13], in [17], in data set [18] and in data set [19] was inactive. Also, in data set [5], the CC50 at 72 h turned out to be 9 µM. In data set [16], the MCC at 72 h came to 100 µM.

On to `CCCCNc1ncnc2c1ncn2C/C=C/CP(=O)(OCOC(=O)C(C)(C)C)OCOC(=O)C(C)(C)C`, for which the EC50 in [1] was greater than 100 µM; in data set [9] it was greater than 100 µM; in [10], 100 µM; in [12], greater than 100 µM; in data set [14], greater than 100 µM; in [15], greater than 100 µM. Moreover, the result in [2], in data set [3], in [4], in [6], in data set [7] and in data set [8] was inactive. Besides, the result in data set [11], in [13], in [17], in data set [18] and in [19] was inactive. In [5], this compound gave a CC50 at 72 h of 37.2 µM. Also, in data set [16], the MCC at 72 h is greater than 100 µM.

Values taken from ChEMBL document CHEMBL2146385, “Synthesis and antiviral evaluation of bis(POM) prodrugs of (E)-[4'-phosphono-but-2'-en-1'-yl]purine nucleosides” (Eur J Med Chem, 2012).
